Reference: PubChem BioAssay
Activity calls are given as the source filed them.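 How the source made its calls, unless noted: active means inhibition of the reporter signal at or above 50%; inactive means inhibition below 50%.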

Tests used:
[1] = inhibitors of TNFa-induced NFkB p65 translocation, primary screen, imaging, HUVEC, MLSMR starter and 10KST1 sets (AID 438;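 active means inhibition above 20% together with a positive visual image hit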;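 further: compound added about 3h40 before a 20 min TNFalpha stimulation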;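 on inhibition: signal is the nuclear over cytoplasmic p65 intensity ratio per well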); conditions: HUVEC TNFa-induced p65 nuclear translocation; cell count: measured here: nuclei count (cytotoxicity indicator), at 2.08 µM; inhibition: at 2 µM, stronger effect = higher value, 0% TNFa-plus-vehicle, 100% no-TNFa wells
[2] = inhibitors of mutant huntingtin aggregation, primary screen, imaging, exon1htt(103Q)mCFP cells, high-content imaging (AID 483;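 active means visual image review flags a hit and inhibition of aggregation exceeds 20%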;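 further: compound exposure lasted 3 days before fixation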;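 on nuclei count: percent of the per-plate median nuclei count of sample wells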); conditions: exon1htt(103Q)mCFP cell line, aggregate imaging, at 2 µM; inhibition of aggregation: stronger effect = higher value; nuclei count: measured here: cell count, toxicity
[3] = inhibitors of E-selectin induction by TNFa, primary screen, imaging, HUVEC, immunofluorescence, MLSMR starter and 10KST1 sets (AID 487;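 active means visually confirmed hit in the image check and inhibition above 20%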;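 on inhibition: signal is fraction of cell area covered by stained E-selectin grains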;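 on nuclei count: 100% = median nuclei count of all wells on the same plate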); conditions: HUVEC TNFalpha-induced E-selectin immunofluorescence imaging, at 2 µM; inhibition: stronger effect = higher value; nuclei count: measured here: cell number, toxicity
[4] = biological target: Voltage-gated potassium channel subunit beta-2 (Rattus norvegicus) (UniProt P62483); experiment: KvBeta enzyme negative modulators, primary screen, biochemical, NADPH fluorescence (AID 622;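 active means fluorescence slope higher than the sample average by over 3 SD, cut at about -0.22 in these data, passing the limit was not always enough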;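 further: slope of raw intensity against log time taken from 70 to 1610 s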); conditions: recombinant KvBeta, 4-cyanobenzaldehyde reduction, at 10 µM, stronger effect = higher value
Chain of Voltage-gated potassium channel subunit beta-2 (Rattus norvegicus) (P62483 whole entry, looked up): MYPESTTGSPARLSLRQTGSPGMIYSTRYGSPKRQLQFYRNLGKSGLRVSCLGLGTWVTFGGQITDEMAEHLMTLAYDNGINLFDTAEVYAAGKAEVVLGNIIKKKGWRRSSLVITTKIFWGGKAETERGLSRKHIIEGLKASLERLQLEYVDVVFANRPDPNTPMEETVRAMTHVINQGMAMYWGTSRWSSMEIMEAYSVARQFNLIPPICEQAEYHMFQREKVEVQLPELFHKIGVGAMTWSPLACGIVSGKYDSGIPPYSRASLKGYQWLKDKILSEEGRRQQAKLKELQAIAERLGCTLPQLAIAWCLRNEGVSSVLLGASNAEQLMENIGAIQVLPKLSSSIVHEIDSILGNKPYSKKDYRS

[5] = biological target: Voltage-gated potassium channel subunit beta-2 (Rattus norvegicus) (UniProt P62483); experiment: KvBeta positive modulators, primary screen, biochemical, NADPH fluorescence (AID 623;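 active means NADPH fluorescence slope more negative than the mean of all samples by about 3 SD, 99.7% confidence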;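 further: fluorescence intensity change per second fitted from 20 to 320 s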); conditions: Recombinant KvBeta, NADPH fluorescence decrease slope, 10 min; at 10 µM; stronger effect = lower value
[6] = biological target: Muscarinic acetylcholine receptor M4 (Homo sapiens) (UniProt P08173); experiment: compounds altering M4/GIRK thallium flux, either direction, primary screen, M4 allosteric agonist project, cell-based, HEK293 M4/GIRK, BTC-AM (AID 625;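 active means fluorescence slope after compound addition differing from the mean of all tested samples at 99.7% confidence, mostly higher but some lower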;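 further: thallium influx through GIRK channels coupled to M4 in HEK293 cells with BTC-AM dye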); conditions: at 10 µM, actives lie on both sides
Chain of Muscarinic acetylcholine receptor M4 (Homo sapiens) (P08173 whole entry, looked up): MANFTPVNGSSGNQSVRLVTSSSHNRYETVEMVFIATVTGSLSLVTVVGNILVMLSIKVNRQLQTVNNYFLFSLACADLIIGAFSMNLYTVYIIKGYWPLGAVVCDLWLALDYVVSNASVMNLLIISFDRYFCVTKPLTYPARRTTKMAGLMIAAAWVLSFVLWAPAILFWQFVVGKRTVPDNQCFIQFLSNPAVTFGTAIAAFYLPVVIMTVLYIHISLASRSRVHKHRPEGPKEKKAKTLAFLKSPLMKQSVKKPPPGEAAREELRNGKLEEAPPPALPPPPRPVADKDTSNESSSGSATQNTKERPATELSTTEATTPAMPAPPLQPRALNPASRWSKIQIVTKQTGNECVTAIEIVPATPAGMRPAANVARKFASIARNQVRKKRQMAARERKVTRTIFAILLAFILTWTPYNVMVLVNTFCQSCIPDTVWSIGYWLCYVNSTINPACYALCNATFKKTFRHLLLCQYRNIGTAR
Procedure, shortened: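 assay system = HEK293 cells with M4 receptor and GIRK channels | medium = pH 7.3 thallium assay buffer | doses = 10 µM final, single point | timing = cells overnight at 37 °C, BTC-AM loading 1 h, reads 2 min total | signal = BTC-AM fluorescence, 1 Hz kinetic reads | read-out = post-addition slope, 15–24 s, of baseline-normalized fluorescence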

[7] = inhibitors of Sendai virus-induced IRF3 signaling, primary screen, TLR/RLR signaling modifier project, cell-based, Sendai virus stimulus, luciferase, 10K MLSCN set (AID 602276;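 active means inhibition at or above 50% at 10 µM; inactive means inhibition below 50%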;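 further: firefly luciferase from ISG56 promoter only with Renilla not read in this screen; 0% = Sendai virus plus DMSO and 100% = medium plus DMSO without virus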); conditions: HEK293 RL24 IRF3 luciferase reporter, at 10 µM, stronger effect = higher value
[8] = inhibitors of poly I:C-induced TLR3 signaling, primary screen, cell-based, poly I:C stimulus, luciferase, 10K MLSCN set (AID 602277); conditions: HEK293-TLR3 RL24 IRF3 luciferase reporter, at 10 µM, stronger effect = higher value

| Compound | cell count [1] | inhibition [1] | inhibition of aggregation [2] | nuclei count [2] | inhibition [3] | nuclei count [3] | fluorescence slope [4] | NADPH fluorescence slope [5] | fluorescence slope [6] | inhibition [7] | inhibition [8] |
| --- | --- | --- | --- | --- | --- | --- | --- | --- | --- | --- | --- |
| O=C(CCn1nc(-c2ccccc2)ccc1=O)N1CCCC1 | 349 | 2.1% (inactive) | -17% (inactive) | 95.9% | -8.9% (inactive) | 106% | -0.577 (inactive) | -2e-05 (inactive) | 0.00645 (inactive) | 6.69% (inactive) | 2.22% (inactive) |
| O=C(CSc1nc2[nH]ncc2c(=O)n1-c1ccccc1Br)NCc1ccco1 | 517 | -24% (inactive) | -8.3% (inactive) | 83.4% | -15.2% (inactive) | 95% | -0.549 (inactive) | -3.1e-05 (inactive) | 0.00777 (inactive) | 22.2% (inactive) | 28.1% (inactive) |
| Cc1ccc(C)c(C(=O)NC2CC(C)(C)NC(C)(C)C2)c1 | 690 | 0.8% (inactive) | 14% (inactive) | 94% | -8.2% (inactive) | 96% | -0.578 (inactive) | -5.3e-05 (inactive) | 0.00855 (inactive) | -2.48% (inactive) | 9.21% (inactive) |
| Cc1ccc(S(=O)(=O)Cc2ccc(C(=O)NCCCN3CCN(C)CC3)o2)cc1 | 597 | 2.3% (inactive) | -11.8% (inactive) | 101% | 22.2% (inactive) | 115% | -0.517 (inactive) | 1.7e-05 (inactive) | 0.00533 (inactive) | 14.1% (inactive) | 100% (active) |
| CCCS(=O)(=O)N1CCCC(C(=O)N2CCC(Cc3ccccc3)CC2)C1 (centres undefined) | 662 | -11.9% (inactive) | 5% (inactive) | 105% | -82.7% (inactive) | 106% | -0.5 (inactive) | -0.000282 (inactive) | 0.00325 (inactive) | 11.3% (inactive) | 12.1% (inactive) |
| CC1CCN(CCC(=O)Nc2ccc(Br)cc2)CC1 | 612 | 7.4% (inactive) | -13.6% (inactive) | 99.8% | 88.6% (active) | 179% | -0.42 (inactive) | 2.4e-06 (inactive) | 0.00434 (inactive) | 14% (inactive) | 19.3% (inactive) |
| Cc1ccc(O)c(NC(=O)COc2cc(C)ccc2C)c1 | 431 | 11.4% (inactive) | 3% (inactive) | 106% | -71.5% (inactive) | 115% | -0.473 (inactive) | 4.1e-05 (inactive) | 0.00732 (inactive) | -3.99% (inactive) | -13.6% (inactive) |
| CCOC(=O)CSc1nc2ccccc2c(=O)n1NC(=O)c1ccccc1 | 472 | -5.7% (inactive) | -2% (inactive) | 119% | 10.7% (inactive) | 92.2% | -0.445 (inactive) | 3.6e-06 (inactive) | 0.00551 (inactive) | 1.47% (inactive) | -19.8% (inactive) |
| CCOC(=O)c1c(C)oc2ccc(O)c(CN(C)C)c12 | 663 | 1.9% (inactive) | 16.5% (inactive) | 105% | -211% (inactive) | 108% | -0.551 (inactive) | -6.7e-06 (inactive) | 0.00733 (inactive) | 8.53% (inactive) | 20% (inactive) |
| CC(C)CC(c1nnnn1C1CCCC1)N1CCN(c2ccccc2F)CC1 (centres undefined) | 384 | -3.6% (inactive) | 6.8% (inactive) | 91.4% | -26.9% (inactive) | 109% | -0.589 (inactive) | 2e-05 (inactive) | 0.00507 (inactive) | 15.2% (inactive) | 26.4% (inactive) |
| N#Cc1c(N)nc(SCc2ccncc2)c(C#N)c1-c1cccs1 | 321 | 10.9% (inactive) | -2.2% (inactive) | 32.8% | 13.8% (inactive) | 107% | -0.529 (inactive) | -2.3e-05 (inactive) | 0.0051 (inactive) | 26.1% (inactive) | 25.1% (inactive) |
| CCOc1ccc(C(CC(=O)O)NC(=O)c2ccco2)cc1OC (centres undefined) | 562 | 1.8% (inactive) | -9.7% (inactive) | 113% | 22.7% (inactive) | 106% | -0.35 (inactive) | -3.7e-05 (inactive) | 0.00565 (inactive) | 9.42% (inactive) | 29.4% (inactive) |
| O=C(c1ccc(Cl)c(Cl)c1)N1CCOCC1 | 694 | -9.1% (inactive) | -0.3% (inactive) | 107% | 5.6% (inactive) | 105% | -0.568 (inactive) | -2.1e-05 (inactive) | 0.00532 (inactive) | 3.81% (inactive) | 3.54% (inactive) |
| CCOC(=O)CCCn1nc(C)n2c(cc3sccc32)c1=O | 563 | -3.2% (inactive) | -1.6% (inactive) | 119% | -28.3% (inactive) | 119% | -0.406 (inactive) | 8.7e-05 (inactive) | 0.00716 (inactive) | -11.6% (inactive) | -28.8% (inactive) |
